We go through six compounds from ChEMBL document CHEMBL5029200, “Imidazoline- and Benzamidine-Based Trypanosome Alternative Oxidase Inhibitors: Synthesis and Structure-Activity Relationship Studies” (ACS Med Chem Lett, 2022).

Bounds are passed on as bounds.

Data set [1] deals with Trypanosoma brucei brucei. In words: Inhibition of recombinant Trypanosoma brucei brucei delta MTS TAO using ubiquinol as substrate measured at 40 uM after 2 mins by UV-vis spectrophotometry.
A short description of data set [2]: Inhibition of recombinant Trypanosoma brucei brucei delta MTS TAO using ubiquinol as substrate measured after 2 mins by UV-vis spectrophotometry.
In data set [3] the test system is Trypanosoma brucei brucei. In words: Inhibition of recombinant Trypanosoma brucei brucei delta MTS TAO using ubiquinol as substrate measured at 40 uM after 2 mins by UV-vis spectrophotometry.
Data set [4] can be described thus: Selectivity index, ratio of CC50 for HEK293 cells to EC50 for antitrypanosomal activity against bloodstream form trypomastigotes of wild type Trypanosoma brucei brucei Lister 427. In kind it is toxicity. The conditions noted are these: human, read-out: Selectivity Index. The procedure, abridged: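 Selectivity index = CC50 in HEK cells divided by EC50 against wild-type Lister 427. HEK cytotoxicity by resazurin assay. […] Both values from sigmoidal variable-slope nonlinear regression. n = 3.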

The subject of data set [5] is Trypanosoma brucei brucei. In words: Antitrypanosomal activity against bloodstream form trypomastigotes of wild type Trypanosoma brucei brucei Lister 427 assessed as reduction in parasite viability by resazurin-based assay. Type of data set: functional, organism-based. The procedure, abridged: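 Monomorphic bloodstream-form trypanosomes grown in complete HMI-9 with 10% fetal bovine serum. Resazurin viability assay using 23 doubling dilutions of each compound, starting at 100 μM. EC50 obtained by nonlinear regression fitted to a variable-slope sigmoid. n = 3.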

Regarding `Cc1cc(O)cc(O)c1C(=O)NCCCOc1ccc(C(=N)N)cc1`, the inhibition in data set [1] came to 48%. The IC50 in data set [2] was more than 40 µM.

With `C/C(=C\Cc1c(O)c(Cl)c(C)c(C=O)c1O)CC/C=C(\C)[C@@H]1CC(=O)C(C)(C)O1`, the inhibition in data set [3] turned out to be 100%.

With `Cc1cc(O)cc(O)c1C(=O)NCCCCCCCCCCCCCCOc1ccc(C(=N)N)cc1`, the selectivity ratio in data set [4] was 10.7.

Regarding `Cc1cc(O)cc(O)c1C(=O)NCCCCCCCCCCCCOc1ccc(C2=NCCN2)cc1`, in data set [5], the EC50 was found to be 1.7 µM.

Turning to `Cc1cc(O)cc(O)c1C(=O)NCCCCCCCCCCCCCCOc1ccc(C(=N)NO)cc1`, the selectivity ratio in data set [4] worked out at 6.9.

`Cc1cc(O)cc(O)c1C(=O)NCCCCCCOc1ccc(C#N)cc1`: in data set [4], the selectivity ratio is 6.6.
